Assay results as given in ChEMBL document CHEMBL3526015, “Metabolism of the c-Fos/activator protein-1 inhibitor T-5224 by multiple human UDP-glucuronosyltransferase isoforms” (Drug Metab Dispos, 2011).

Legend:
[1] = target: T1, UDP-glucuronosyltransferase 1A1 (Homo sapiens, UniProt P22309); experiment: Drug metabolism assessed as Vmax/Km ratio for human UGT1A1-mediated T-5224 hydroxyl O-glucuronide formation per mg protein after 10 to 60 mins in presence of UDP-glucuronic acid by HPLC method; type: ADME; details: recombinant enzyme
T1 sequence (P22309 whole entry): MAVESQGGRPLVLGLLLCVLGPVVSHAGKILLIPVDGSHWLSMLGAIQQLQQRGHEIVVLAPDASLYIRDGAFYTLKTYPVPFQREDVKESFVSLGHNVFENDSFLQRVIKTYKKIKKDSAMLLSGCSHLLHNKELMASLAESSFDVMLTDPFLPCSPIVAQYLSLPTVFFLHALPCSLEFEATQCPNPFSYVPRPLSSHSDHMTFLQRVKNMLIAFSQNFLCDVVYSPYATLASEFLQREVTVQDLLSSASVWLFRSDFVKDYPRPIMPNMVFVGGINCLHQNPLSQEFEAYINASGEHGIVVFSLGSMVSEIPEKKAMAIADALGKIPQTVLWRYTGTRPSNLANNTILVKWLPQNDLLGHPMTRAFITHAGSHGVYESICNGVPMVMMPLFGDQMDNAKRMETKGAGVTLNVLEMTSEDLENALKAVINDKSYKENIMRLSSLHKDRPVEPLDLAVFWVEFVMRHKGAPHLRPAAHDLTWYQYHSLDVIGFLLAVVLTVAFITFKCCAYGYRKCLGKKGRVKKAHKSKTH
How it was run: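 Kinetics used recombinant UGT1A1, 1A3 or 1A8 (0.1 mg protein/mL) with T-5224 at 1–50 μM, 2 mM UDPGA and 60 min at 37°C, in triplicate. G2/G3 were measured by HPLC at 290 nm and fitted to a substrate-inhibition model (Vmax, Km, Ksi). UGT content was quantified by immunoblot, and kcat = Vmax/E0 was derived from it.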

[2] = Substrate inhibition of T-5224 hydroxyl O-glucuronide formation in human intestinal microsomes after 10 to 60 mins by HPLC method; parameters: species or system Intestine, Microsome
How it was run: (§1)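 Pooled liver (0.5 mg protein/mL) or intestinal (0.25 mg protein/mL) microsomes in 50 mM Tris-HCl pH 7.5, 8 mM MgCl2, alamethicin, 2% DMSO. T-5224 at 1–50 μM, 5 min preincubation at 37°C, started with 2 mM UDPGA. Incubated 10 min, or 20 min for intestinal microsomes at 1–5 μM. Acetonitrile stop, glucuronides by HPLC at 290 nm. Triplicates fitted to a substrate-inhibition model.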

Liver microsome = experiment: Drug metabolism in human liver microsomes assessed as Vmax/Km ratio for T-5224 hydroxyl O-glucuronide formation per mg protein after 10 to 60 mins by HPLC method; type: ADME; how it was run: as §1
[3] = target: T2, UDP-glucuronosyltransferase 1A3 (Homo sapiens, UniProt P35503); experiment: Substrate inhibition of human UGT1A3-mediated T-5224 acyl O-glucuronide formation after 10 to 60 mins in presence of UDP-glucuronic acid by HPLC method; type: ADME
T2 sequence (P35503 whole entry): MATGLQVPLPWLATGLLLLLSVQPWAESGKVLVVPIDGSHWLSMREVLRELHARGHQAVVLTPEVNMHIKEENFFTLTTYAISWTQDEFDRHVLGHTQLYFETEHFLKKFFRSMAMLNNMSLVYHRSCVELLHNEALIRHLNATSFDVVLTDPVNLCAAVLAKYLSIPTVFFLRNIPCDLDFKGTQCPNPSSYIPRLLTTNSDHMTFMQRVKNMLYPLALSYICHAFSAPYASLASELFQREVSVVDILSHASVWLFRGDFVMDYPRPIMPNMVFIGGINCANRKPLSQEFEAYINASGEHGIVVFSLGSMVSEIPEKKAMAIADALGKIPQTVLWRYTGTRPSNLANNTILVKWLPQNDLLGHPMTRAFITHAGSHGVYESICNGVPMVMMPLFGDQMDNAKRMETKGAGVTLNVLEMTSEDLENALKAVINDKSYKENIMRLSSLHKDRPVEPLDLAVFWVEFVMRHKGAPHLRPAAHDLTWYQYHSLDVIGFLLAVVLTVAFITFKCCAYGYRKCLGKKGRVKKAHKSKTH
How it was run: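 Recombinant human UGT1A1, UGT1A3 or UGT1A8 from baculovirus-infected insect cells (0.1 mg protein/mL) in 50 mM Tris-HCl pH 7.5, 8 mM MgCl2, alamethicin, 2% DMSO. T-5224 at 1–50 μM with 2 mM UDPGA for 60 min at 37°C. HPLC with UV at 290 nm. Triplicates fitted to a substrate-inhibition model. kcat uses UGT content quantified by immunoblot against recombinant UGT1A1/UGT2B4 standards.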

[4] = target: T2, UDP-glucuronosyltransferase 1A3; experiment: Drug metabolism assessed as human UGT1A3-mediated T-5224 acyl O-glucuronide formation at 5 to 50 uM after 60 mins in presence of UDP-glucuronic acid by HPLC method; type: ADME; details: recombinant enzyme, 1 h
[5] = target: T2, UDP-glucuronosyltransferase 1A3; experiment: Drug metabolism assessed as human UGT1A3-mediated T-5224 hydroxyl O-glucuronide formation at 5 to 50 uM after 60 mins in presence of UDP-glucuronic acid by HPLC method; type: ADME; details: recombinant enzyme, 1 h
[6] = target: T3, UDP-glucuronosyltransferase 1A8 (Homo sapiens, UniProt Q9HAW9); experiment: Drug metabolism assessed as human UGT1A8-mediated T-5224 hydroxyl O-glucuronide formation at 5 to 50 uM after 60 mins in presence of UDP-glucuronic acid by HPLC method; type: ADME; details: recombinant enzyme, 1 h
T3 sequence (Q9HAW9 whole entry): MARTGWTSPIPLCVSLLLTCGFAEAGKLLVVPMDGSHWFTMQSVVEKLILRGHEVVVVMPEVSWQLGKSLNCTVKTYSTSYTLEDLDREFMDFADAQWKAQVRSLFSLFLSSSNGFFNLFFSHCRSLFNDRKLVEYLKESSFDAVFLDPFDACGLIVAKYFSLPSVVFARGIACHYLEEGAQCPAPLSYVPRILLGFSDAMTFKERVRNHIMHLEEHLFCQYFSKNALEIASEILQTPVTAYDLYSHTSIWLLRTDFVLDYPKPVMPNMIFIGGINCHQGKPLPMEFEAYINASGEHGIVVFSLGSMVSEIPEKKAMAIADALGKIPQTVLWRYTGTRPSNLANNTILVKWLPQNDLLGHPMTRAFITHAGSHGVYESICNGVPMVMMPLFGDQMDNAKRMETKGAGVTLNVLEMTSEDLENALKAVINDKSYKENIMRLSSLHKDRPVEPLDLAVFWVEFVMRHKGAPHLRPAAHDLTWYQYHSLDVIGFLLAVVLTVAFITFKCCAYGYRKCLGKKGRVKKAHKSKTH

[7] = Drug metabolism assessed as human CYP2C9*1-mediated metabolite formation at 2 uM after 30 mins by HPLC method; type: ADME; details: 0.5 h
How it was run: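 Each recombinant human P450 was used at 50 pmol/mL with an NADPH-generating system and 2 μM 14C-T-5224 (0.5% DMSO final). Buffer was 100 mM Tris-HCl pH 7.5, except 100 mM potassium phosphate pH 7.4 for CYP2A6 and CYP2C9*1. Incubation ran 30 min at 37°C and was stopped with acetonitrile/methanol. Radioactive metabolite peaks were detected by C18 HPLC.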

Vmax/Km [1]: 26.2 µL/min
Ki [2]: 58 µM
Vmax/Km (Liver microsome): 19.5 µL/min
Ki [3]: 13.5 µM
Drug metabolism [4]: metabolite_detected
Drug metabolism [5]: metabolite_detected
Drug metabolism [6]: metabolite_detected
Drug metabolism [7]: metabolite_not_detected
Structure (SMILES): O=C(O)CCc1cc(C(=O)c2ccc(OC3CCCC3)cc2O)ccc1OCc1ccc2c(O)noc2c1
